2 compounds from ChEMBL document CHEMBL4334424, “The winding road of the uvaretin class of natural products: from total synthesis to bioactive agent discovery” (Medchemcomm, 2019) can be followed below.

The test system of experiment [1] is HeLa. Briefly: Cytotoxicity against human HeLa cells assessed as reduction in cell viability incubated for 72 hrs by alamar blue assay. The format is functional, cell-based. The essentials:
(§1)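 Adherent cells were seeded at 1500 cells/well in 384-well plates and allowed 2–3 h to attach. Compounds in DMSO, diluted in media over 31.6 nM–200 μM, were tested in triplicate for 72 h continuous exposure at 37 °C, 5% CO2. Alamar Blue was added for the final 3 h and fluorescence read (ex 560/em 590 nm). IC50 was fitted from ≥3 independent experiments.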

In experiment [2] the test system is U-937. Briefly: Cytotoxicity against human U937 cells assessed as reduction in cell viability incubated for 72 hrs by alamar blue assay. Type of experiment: functional, cell-based. Conditions: U-937, 72 h. Put shortly:
(§2)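 Suspension cells (2200/well, 384-well) were added directly onto compound in media with no attachment period. Compounds spanned 31.6 nM–200 μM in triplicate, with 72 h exposure at 37 °C, 5% CO2. Alamar Blue was added for the last 3 h and fluorescence read (ex 560/em 590 nm). IC50 came from ≥3 independent experiments.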
On the technique in general: Alamar Blue is a resazurin reagent that responds to reducing activity.

The subject of another experiment is A549. Briefly: Cytotoxicity against human A549 cells assessed as reduction in cell viability incubated for 72 hrs by alamar blue assay. The format is functional, cell-based. Conditions: A549, 72 h. The essentials:
as §1

The subject of a further experiment is MIA PaCa-2. Briefly: Cytotoxicity against human MIAPaCa2 cells assessed as reduction in cell viability incubated for 72 hrs by alamar blue assay. Type of experiment: functional, cell-based. The note with it: MIA PaCa-2, 72 h. Put shortly: as §1
The subject of another experiment is REH. Briefly: Cytotoxicity against human REH cells assessed as reduction in cell viability incubated for 72 hrs by alamar blue assay. The format is functional, cell-based. The essentials:
as §2

In experiment [3] the test system is HCT-116. The experiment can be described thus: Cytotoxicity against human HCT116 cells assessed as reduction in cell viability incubated for 72 hrs by alamar blue assay. Type of experiment: functional, cell-based. The note with it: HCT-116, 72 h. The essentials: as §1
The subject of experiment [4] is HeLa. Briefly: Cytotoxicity against human HeLa cells assessed as reduction in cell viability incubated for 72 hrs in presence of doxorubicin by alamar blue assay. The format is functional. The essentials: (§3)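 Same combination format as the 6TP study, with the cytotoxic partner (doxorubicin, etoposide or paclitaxel) combined with test compound. Cells were at 4000/well (adherent) in 100 μL, 1% DMSO, for 72 h at 37 °C, 5% CO2, with Alamar Blue viability read-out. Combination index was derived by the Chou–Talalay protocol and reported as a median.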

The subject of experiment [5] is U-937. The experiment can be described thus: Cytotoxicity against human U937 cells assessed as reduction in cell viability incubated for 72 hrs in presence of 6TP by alamar blue assay. Type of experiment: functional. The essentials:
(§4)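 Combination assay in 96-well plates with 100 μL final volume and 1% DMSO. Two test-compound concentrations were crossed with five 6TP concentrations, then cells were added (4000/well adherent, 7000/well suspension). Plates ran 72 h at 37 °C, 5% CO2, with Alamar Blue viability read-out and ≥3 independent experiments. Combination index was calculated by the Chou–Talalay method.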

The subject of experiment [6] is HCT-116. Briefly: Cytotoxicity against human HCT116 cells assessed as reduction in cell viability incubated for 72 hrs in presence of 6TP by alamar blue assay. Type of experiment: functional, cell-based. Put shortly:
as §4

Experiment [7] has as its system HCT-116. The experiment can be described thus: Cytotoxicity against human HCT116 cells assessed as reduction in cell viability incubated for 72 hrs in presence of paclitaxel by alamar blue assay. The format is functional, cell-based. Put shortly: as §3
Experiment [8] has as its system HCT-116. The experiment can be described thus: Cytotoxicity against human HCT116 cells assessed as reduction in cell viability incubated for 72 hrs in presence of etoposide by alamar blue assay. Type of experiment: functional, cell-based. The essentials:
as §3

Activity calls are given as the source filed them. The rule behind the calls is not given here.

For `COc1cc(OC)c(C(=O)CCc2ccccc2)c(OC)c1Cc1ccccc1O`, the IC50 (usually the concentration that inhibits the measured activity by half) is above 20000 nM in the experiment on HeLa [1]; above 20 µM with U-937 [2]; above 20 µM with A549; above 20 µM in the experiment on MIA PaCa-2; above 20 µM in the experiment with REH; above 20 µM in the experiment on HCT-116 [3]. The CI with HeLa [4] is reported as 0.11; with U-937 [5], 0.22.

For `COc1cc(OC)c(C(=O)/C=C/c2ccccc2)c(OC)c1Cc1ccccc1O`, the IC50 was 2700 nM with HeLa [1]; 4.2 µM in the experiment with U-937 [2]; 9.3 µM in the experiment with A549; 4.1 µM in the experiment with MIA PaCa-2; above 20 µM with REH; 18.6 µM in the experiment with HCT-116 [3]. In addition, the result in the experiment on HCT-116 [6], with HCT-116 [7] and in the experiment with HCT-116 [8] was inactive. In the experiment with HeLa [4], the CI amounted to 0.12.
